We go through 14 compounds from PubChem BioAssay.

A short description of assay [1]: inhibitors of TNFa-induced NFkB p65 translocation, primary screen, imaging, HUVEC, MLSMR starter and 10KST1 sets (AID 438;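 active = inhibition above 20% together with a positive visual image hit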;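 also: compound added about 3h40 before a 20 min TNFalpha stimulation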;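 as to inhibition: signal is the nuclear over cytoplasmic p65 intensity ratio per well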). Conditions: HUVEC TNFa-induced p65 nuclear translocation; cell count: measured here: nuclei count (cytotoxicity indicator), at 2.08 µM; inhibition: at 2 µM, stronger effect = higher value, 0% TNFa-plus-vehicle, 100% no-TNFa wells.
Assay [2] can be described thus: reduction of polyQ htt aggregates in cells – imaging, exon1htt(103Q)mCFP cells, high-content imaging, primary screen (AID 483;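 active = visual image review flags a hit and inhibition of aggregation exceeds 20%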;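 also: compound exposure lasted 3 days before fixation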;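 as to nuclei count: percent of the per-plate median nuclei count of sample wells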). Particulars: exon1htt(103Q)mCFP cell line, aggregate imaging, at 2 µM; inhibition of aggregation: stronger effect = higher value; nuclei count: measured here: cell count, toxicity.
A short description of assay [3]: endothelial E-selectin expression blockers – imaging, HUVEC, immunofluorescence, MLSMR starter and 10KST1 sets, primary screen (AID 487;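 active = visually confirmed hit in the image check and inhibition above 20%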;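 as to inhibition: signal is fraction of cell area covered by stained E-selectin grains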;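 as to nuclei count: 100% = median nuclei count of all wells on the same plate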). Conditions: HUVEC TNFalpha-induced E-selectin immunofluorescence imaging, at 2 µM; inhibition: stronger effect = higher value; nuclei count: measured here: cell number, toxicity.
The target of assay [4] is Voltage-gated potassium channel subunit beta-2 (Rattus norvegicus) (UniProt P62483). Nature of the assay: inhibitors of rat Kvbeta2 reductase activity – biochemical, NADPH fluorescence, primary screen (AID 622;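 active = fluorescence slope higher than the sample average by over 3 SD, cut at about -0.22 in these data, passing the limit was not always enough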;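 also: slope of raw intensity against log time taken from 70 to 1610 s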). Particulars: recombinant KvBeta, 4-cyanobenzaldehyde reduction, at 10 µM, stronger effect = higher value.
The target is the same in assay [5]. Nature of the assay: enhancers of rat Kvbeta2 NADPH turnover – biochemical, NADPH fluorescence, primary screen (AID 623).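 Also: fluorescence intensity change per second fitted from 20 to 320 s.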 Conditions: Recombinant KvBeta, NADPH fluorescence decrease slope, 10 min; at 10 µM; stronger effect = lower value.
The target of assay [6] is Muscarinic acetylcholine receptor M4 (Homo sapiens) (UniProt P08173). The assay can be described thus: M4-linked GIRK flux change, two-sided – cell-based, HEK293 M4/GIRK, thallium flux, BTC-AM, M4 allosteric agonist project, primary screen (AID 625;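 active = fluorescence slope after compound addition differing from the mean of all tested samples at 99.7% confidence, mostly higher but some lower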;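 also: thallium influx through GIRK channels coupled to M4 in HEK293 cells with BTC-AM dye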). Particulars: at 10 µM, actives lie on both sides. In outline:
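assay system = HEK293 cells with M4 receptor and GIRK channels | medium = pH 7.3 thallium assay buffer | doses = 10 µM final, single point | timing = cells overnight at 37 °C, BTC-AM loading 1 h, reads 2 min total | signal = BTC-AM fluorescence, 1 Hz kinetic reads | read-out = post-addition slope, 15–24 s, of baseline-normalized fluorescence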

The nature of assay [7]: blockers of RIG-like receptor reporter activation – cell-based, Sendai virus stimulus, luciferase, 10K MLSCN set, TLR/RLR signaling modifier project, primary screen (AID 602276;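 active = inhibition at or above 50% at 10 µM; inactive = inhibition below 50%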;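 also: firefly luciferase from ISG56 promoter only with Renilla not read in this screen; 0% = Sendai virus plus DMSO and 100% = medium plus DMSO without virus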). Conditions: HEK293 RL24 IRF3 luciferase reporter, at 10 µM, stronger effect = higher value. Background: Reporter assays use an easily measured gene product as a stand-in for the process of interest.
Assay [8] can be described thus: TLR3 IRF3 reporter activation blockers – cell-based, poly I:C stimulus, luciferase, 10K MLSCN set, primary screen (AID 602277;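 active = inhibition of the reporter signal at or above 50%; inactive = inhibition below 50%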). Particulars: HEK293-TLR3 RL24 IRF3 luciferase reporter, at 10 µM, stronger effect = higher value.

The structures appear in SMILES notation. Activity calls are given as the source filed them.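 The calls were made as follows, unless noted: active = NADPH fluorescence slope more negative than the mean of all samples by about 3 SD, 99.7% confidence; inactive = the rest.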

Muscarinic acetylcholine receptor M4 (Homo sapiens), sequence (P08173 whole entry, looked up): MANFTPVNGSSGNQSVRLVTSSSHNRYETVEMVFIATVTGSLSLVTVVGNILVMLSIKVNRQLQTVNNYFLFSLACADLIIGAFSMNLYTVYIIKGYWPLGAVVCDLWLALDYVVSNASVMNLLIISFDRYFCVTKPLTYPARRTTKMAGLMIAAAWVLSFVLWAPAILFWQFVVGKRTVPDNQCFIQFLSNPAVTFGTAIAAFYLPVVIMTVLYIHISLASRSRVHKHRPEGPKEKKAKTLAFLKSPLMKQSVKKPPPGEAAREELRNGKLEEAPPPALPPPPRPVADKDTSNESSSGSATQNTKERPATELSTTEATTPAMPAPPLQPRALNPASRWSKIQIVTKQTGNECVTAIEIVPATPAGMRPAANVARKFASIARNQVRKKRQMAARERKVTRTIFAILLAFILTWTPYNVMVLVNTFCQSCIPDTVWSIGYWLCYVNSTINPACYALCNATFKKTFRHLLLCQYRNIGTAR
Voltage-gated potassium channel subunit beta-2 (Rattus norvegicus), sequence (P62483 whole entry, looked up): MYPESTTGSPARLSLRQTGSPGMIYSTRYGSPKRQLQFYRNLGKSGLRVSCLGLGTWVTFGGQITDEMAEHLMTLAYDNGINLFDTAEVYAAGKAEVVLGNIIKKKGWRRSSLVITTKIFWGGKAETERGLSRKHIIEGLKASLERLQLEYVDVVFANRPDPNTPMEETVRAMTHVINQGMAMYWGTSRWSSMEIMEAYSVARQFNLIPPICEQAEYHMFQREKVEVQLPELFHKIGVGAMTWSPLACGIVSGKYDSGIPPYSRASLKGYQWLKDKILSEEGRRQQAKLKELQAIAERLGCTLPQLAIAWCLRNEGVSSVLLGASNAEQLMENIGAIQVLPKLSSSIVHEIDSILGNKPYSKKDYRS

Turning to `COCCN1C(=O)C(=O)/C(=C(/O)c2ccc(OC(C)C)cc2)C1c1cccnc1` (centres undefined), the cell count in assay [1] was 644. Moreover, the inhibition (usually the drop in the measured response relative to a control, in per cent) is -4.7% (inactive) in assay [1], 19.8% (inactive) in assay [3], 17.3% (inactive) in assay [7] and 19.8% (inactive) in assay [8]. In addition, the inhibition of aggregation in assay [2] was -7.9% (inactive). Also, the figures for the nuclei count in assay [2] and in assay [3] were 116% and 104%, respectively. For the same compound, the fluorescence slope in assay [4] is -0.422 (inactive); in assay [6], 0.00536 (inactive). Also, the NADPH fluorescence slope in assay [5] is -1.5e-05 (inactive).
Take `Cc1nc(SCC(=O)c2c[nH]c3ccccc23)n[nH]1`: the cell count in assay [1] is 339. Further, the inhibition was -6.5% (inactive) in assay [1], -81.8% (inactive) in assay [3], 17.1% (inactive) in assay [7] and 14.3% (inactive) in assay [8]. Further, the inhibition of aggregation in assay [2] was -7.8% (inactive). Also, the nuclei count in assay [2] amounted to 103%; in assay [3], 76.3%. Besides, the fluorescence slope in assay [4] is -0.472 (inactive); in assay [6], 0.00544 (inactive). The NADPH fluorescence slope in assay [5] is -6.1e-05 (inactive).
Turning to `COC(=O)c1c(-c2ccc(F)cc2)noc1N`, the cell count in assay [1] is 502. The inhibition is 5.3% (inactive) in assay [1], -2% (inactive) in assay [3], -1.09% (inactive) in assay [7] and -9.58% (inactive) in assay [8]. In addition, the inhibition of aggregation in assay [2] is -3.7% (inactive). In addition, the results for the nuclei count in assay [2] and in assay [3] were 106% and 104%, respectively. Besides, the results for the fluorescence slope in assay [4] and in assay [6] were -0.278 (inactive) and 0.00633 (inactive), respectively. In assay [5], the NADPH fluorescence slope was -6.3e-06 (inactive).
`CCNc1oc(COc2cccc(C)c2)nc1C#N`: in assay [1], the cell count is 791. For the same compound, the inhibition in assay [1] was -2.1% (inactive); in assay [3], -14.2% (inactive); in assay [7], -43.9% (inactive); in assay [8] it was -83.4% (inactive). The inhibition of aggregation in assay [2] was 15.8% (inactive). Besides, the nuclei count in assay [2] turned out to be 114%; in assay [3], 111%. The values for the fluorescence slope in assay [4] and in assay [6] were -0.57 (inactive) and 0.00641 (inactive), respectively. For the same compound, the NADPH fluorescence slope in assay [5] was -5e-05 (inactive).
For the compound `COc1cc(-c2nc(-c3cccc(C(F)(F)F)c3)no2)cc(OC)c1OC`, the cell count in assay [1] turned out to be 413. The inhibition in assay [1] is 5.3% (inactive); in assay [3], -78.2% (inactive); in assay [7], 3.75% (inactive); in assay [8] it was -10.8% (inactive). In addition, the inhibition of aggregation in assay [2] is 3.5% (inactive). The results for the nuclei count in assay [2] and in assay [3] were 102% and 109%, respectively. The values for the fluorescence slope in assay [4] and in assay [6] were -0.554 (inactive) and 0.00715 (inactive), respectively. Further, the NADPH fluorescence slope in assay [5] is -5.5e-05 (inactive).
For `COc1ccc(CCNS(=O)(=O)c2ccc3c(c2)CCN3C(=O)CCC(=O)O)cc1OC`, in assay [1], the cell count is 620. Also, the inhibition in assay [1] was -6.5% (inactive); in assay [3], -14.5% (inactive); in assay [7], 12.6% (inactive); in assay [8] it was 21.5% (inactive). In addition, the inhibition of aggregation in assay [2] is 0.9% (inactive). Also, the values for the nuclei count in assay [2] and in assay [3] were 125% and 121%, respectively. The fluorescence slope in assay [4] is -0.553 (inactive); in assay [6] it was 0.00473 (inactive). Also, the NADPH fluorescence slope in assay [5] was 7.1e-06 (inactive).
On to `COc1ccccc1-c1nc(C(F)(F)F)c(OC)o1`, for which the cell count in assay [1] came out at 469. For the same compound, the inhibition was -3.3% (inactive) in assay [1], -126% (inactive) in assay [3], 21.1% (inactive) in assay [7] and 11.8% (inactive) in assay [8]. In assay [2], the inhibition of aggregation was -0.2% (inactive). For the same compound, the values for the nuclei count in assay [2] and in assay [3] were 120% and 215%, respectively. For the same compound, the fluorescence slope in assay [4] is -0.423 (inactive); in assay [6], 0.00491 (inactive). Further, in assay [5], the NADPH fluorescence slope was -9.3e-07 (inactive).
As to `CCOC(=O)N1CCC(NC(=O)c2ccc(OC)c(CN3CC(=O)N4CCCC4C3=O)c2)CC1` (centres undefined), the cell count in assay [1] worked out at 532. Besides, the inhibition in assay [1] was -18.9% (inactive); in assay [3] it was -71.7% (inactive); in assay [7] it was 13.2% (inactive); in assay [8] it was 24.9% (inactive). The inhibition of aggregation in assay [2] is 2.9% (inactive). For the same compound, the nuclei count in assay [2] stood at 98%; in assay [3] it was 94.9%. The fluorescence slope is -0.447 (inactive) in assay [4] and 0.00582 (inactive) in assay [6]. Also, the NADPH fluorescence slope in assay [5] was -4.9e-05 (inactive).
On to `CCSC1=C(C#N)C(c2cccc(OC)c2)CC(=O)N1` (centres undefined), for which the cell count in assay [1] is 667. The inhibition in assay [1] was -14.3% (inactive); in assay [3], -70.7% (inactive); in assay [7], 14.9% (inactive); in assay [8] it was 11.6% (inactive). The inhibition of aggregation in assay [2] is -16.9% (inactive). In addition, the nuclei count in assay [2] was determined as 101%; in assay [3], 114%. Further, the fluorescence slope in assay [4] was -0.496 (inactive); in assay [6], 0.00475 (inactive). In assay [5], the NADPH fluorescence slope was -3.8e-05 (inactive).
With `COC(=O)c1nn(-c2ccc(-c3ccccc3)cc2)cc1O`, in assay [1], the cell count amounted to 281. In addition, the inhibition in assay [1] is 6% (inactive); in assay [3] it was 9.1% (inactive); in assay [7] it was 6.22% (inactive); in assay [8], 7.64% (inactive). Besides, the inhibition of aggregation in assay [2] was 14.9% (inactive). For the same compound, the nuclei count in assay [2] was found to be 99.2%; in assay [3], 111%. For the same compound, the fluorescence slope in assay [4] is -0.493 (inactive); in assay [6], 0.00465 (inactive). Also, the NADPH fluorescence slope in assay [5] was -1.1e-05 (inactive).
Take `COC(=O)Cn1cc(C(=O)c2cccs2)c2ccccc21`: the cell count in assay [1] came to 220. Besides, the inhibition in assay [1] is -21.4% (inactive); in assay [3], 4.3% (inactive); in assay [7], 14.1% (inactive); in assay [8] it was 20.4% (inactive). Also, the inhibition of aggregation in assay [2] is 8.5% (inactive). Besides, the results for the nuclei count in assay [2] and in assay [3] were 82.9% and 70.5%, respectively. In addition, the fluorescence slope was -0.554 (inactive) in assay [4] and 0.00685 (inactive) in assay [6]. Also, the NADPH fluorescence slope in assay [5] is -3.7e-05 (inactive).
Consider `Cc1c(Br)c(C(F)(F)F)nn1CC(=O)NCCN1CCOCC1`, for which, in assay [1], the cell count turned out to be 412. For the same compound, the inhibition was 1.6% (inactive) in assay [1], -39.7% (inactive) in assay [3], 1.54% (inactive) in assay [7] and 21.8% (inactive) in assay [8]. Also, the inhibition of aggregation in assay [2] was 0.2% (inactive). Moreover, the nuclei count in assay [2] came to 86.5%; in assay [3], 114%. The fluorescence slope was -0.553 (inactive) in assay [4] and 0.00496 (inactive) in assay [6]. For the same compound, in assay [5], the NADPH fluorescence slope is -5.2e-05 (inactive).
Turning to `COc1ccccc1CNC(=O)CCn1c(=O)[nH]c2ccsc2c1=O`, the cell count in assay [1] came to 504. In addition, the inhibition was 1.1% (inactive) in assay [1], 9.6% (inactive) in assay [3], 16.6% (inactive) in assay [7] and -5.76% (inactive) in assay [8]. Further, in assay [2], the inhibition of aggregation was 6.6% (inactive). For the same compound, the figures for the nuclei count in assay [2] and in assay [3] were 111% and 110%, respectively. Also, the fluorescence slope in assay [4] was -0.266 (inactive); in assay [6], 0.0062 (inactive). For the same compound, in assay [5], the NADPH fluorescence slope is -3e-05 (inactive).
`Cc1coc(NC(=O)CSc2nc(-c3ccncc3)cc(C(F)(F)F)c2C#N)n1`: in assay [1], the cell count came out at 740. The inhibition in assay [1] was -7.9% (inactive); in assay [3], -29.3% (inactive); in assay [7], 5.59% (inactive); in assay [8], 8.54% (inactive). The inhibition of aggregation in assay [2] was 16.1% (inactive). For the same compound, the nuclei count in assay [2] is 86.8%; in assay [3] it was 115%. For the same compound, the fluorescence slope in assay [4] was -0.471 (inactive); in assay [6], 0.00557 (inactive). The NADPH fluorescence slope in assay [5] is -2.9e-05 (inactive).
